# According to ChEMBL document CHEMBL1129932, “Novel naphthalene derivatives as inhibitors of human immunoglobulin E antibody production” (J Med Chem, 1997):
# pIC50: −log10 of the molar value.
# What was measured:
# [1] = In vitro inhibition of IgG antibody production in human PBMC cultured with alpha-CD40, IL-4 and IL-10 at 3 uM concentration […]; type: functional
# [2] = Inhibitory activity against IgG antibody production in PBMC; type: functional; conditions: Homo sapiens
# Outline: (§1)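 Human PBMC from healthy donors (final 2×10^6 cells/mL, triplicate) were cultured in RPMI 1640 with 10% FCS, glutamine and antibiotics. IL-4 (0.1 μg/mL), IL-10 (0.2 μg/mL) and α-CD40 (2 μg/mL) were added on day 0, with or without compound. After 14 days, IgG in the medium was measured by ELISA. Suppression (%) = (level without − level with compound)/level without × 100.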
# [3] = Inhibitory activity against IgE antibody production in PMBC cells; type: functional, cell-based; conditions: Homo sapiens
# Outline: (§2)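 Human PBMC from healthy donors (final 2×10^6 cells/mL) were cultured in triplicate in RPMI 1640 with 10% FCS, 2 mM glutamine and penicillin/streptomycin. On day 0 they received IL-4 0.1 μg/mL, IL-10 0.2 μg/mL and α-CD40 2 μg/mL, with or without compound. After 14 days, IgE in the medium was measured by ELISA. Suppression (%) = (without − with compound)/without × 100, and IC50 was given for active compounds.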
# [4] = In vitro inhibition of IgE antibody production in human PBMC cultured with alpha-CD40, IL-4 and IL-10 at 3 uM concentration; type: functional; outline: as §2
# [5] = Tested for human PBMC cell viability, cultured with alpha-CD40, IL-4 and IL-10 at 3 uM (a negative number means enhancement of cell viability); type: functional
# Outline: (§3)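 Viability was read in the same 14-day PBMC cultures (2×10^6 cells/mL, triplicate) with IL-4 0.1 μg/mL, IL-10 0.2 μg/mL and α-CD40 2 μg/mL. After the medium was removed, alamar blue was added for 2 h and fluorescence was read (excitation 530 nm, emission 590 nm). Suppression (%) = (without − with compound)/without × 100.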
# [6] = In vitro inhibition of IgE antibody production in human PBMC cultured with alpha-CD40, IL-4 and IL-10 at 3 uM concentration (negative means enhancement of antibody biosynthesis); type: functional; outline: as §2
# [7] = test system: RBL-1; test: Compound was tested for inhibition of LTB4 production by rat basophilic leukemia cells(RBL-1) stimulated with A-23187; type: functional, cell-based
# Outline: (§4)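 RBL-1 cells were maintained in DMEM with 10% FCS. Cells were preincubated with or without compound for 10 min at 37 °C, then stimulated with A23187 at a final 2 μM for 5 min. The reaction was stopped, and LTB4 in the centrifuged supernatant was measured by ELISA kit.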
# [8] = Compound was tested for inhibition of IgE production on human PBMC culture after treating with IL-4, alpha-CD40, IL-10; type: functional; outline: as §2
# [9] = organism: Homo sapiens; test: Compound was tested for inhibition of PGE-2 production by human lung fibroblast WI-38 stimulated with interleukin-1-alpha (IL-1alpha) and [Ca2+] ionophore A-23187; type: functional
# Outline: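 WI-38 human lung fibroblasts (2×10^5 cells/mL) were grown to confluence over 4 days, then serum-starved overnight in medium with 0.5% BSA. Medium was replaced with 0.5% BSA medium containing IL-1α 10 ng/mL, with or without compound, and incubated overnight at 37 °C. Released PGE2 was measured by ELISA kit.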
# [10] = In vitro inhibition of IgE antibody production in human PBMC cultured with alpha-CD40, IL-4 and IL-10 at 3 uM concentration […]; type: functional
# [11] = test system: RBL-1; test: Compound was tested for inhibition of LTB4 production by rat basophilic leukemia cells (RBL-1) stimulated with A-23187; type: functional, cell-based; outline: as §4
# [12] = Tested for human PBMC cell viability, cultured with alpha-CD40, IL-4 and IL-10 at 3 uM; type: functional; outline: as §3
# [13] = In vitro inhibition of IgG antibody production in human PBMC cultured with alpha-CD40, IL-4 and IL-10 at 3 uM concentration; type: functional; outline: as §1
# [14] = Compound was tested for inhibition of IgE production on human PBMC culture after treating with IL-4, HC; type: functional
# Outline: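 PBMC at a final 2×10^6 cells/mL were cultured in triplicate in RPMI 1640 with 10% FCS, 2 mM glutamine and penicillin/streptomycin. IL-4 (0.1 μg/mL) and HC (1 μM) were added on day 0, with or without compound. After 14 days, IgE in the medium was measured by ELISA. Suppression (%) = (level without compound − level with compound)/level without compound × 100.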
# [15] = Inhibitory activity against IgE antibody production in PBMC; type: functional; conditions: Homo sapiens; outline: as §2
# [16] = test system: B-cell line; test: Compound was tested for inhibition of IgE production on mouse B cells after treating with IL-4, LPS; type: functional, cell-based
# Outline: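 B cells came from DBA/2 splenocytes depleted with anti-mouse T cell serum plus rabbit complement, then fractionated by gradient centrifugation. They were cultured in RPMI 1640 with 10% FCS and LPS at a final 2 μg/mL. After 1 day, mouse IL-4 was added at a final 50 ng/mL. Culture continued for 6 days, and IgE in the media was measured by ELISA.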
Compound,Suppression [1] [%],Suppression [4] [%],Cell viability [5],Suppression [13] [%],further results
O=C(Nc1ccccc1C(=O)O)c1ccc(Oc2ccccc2)cc1,-1.8,46,-1.4,,pIC50 [2]: < 5.00; pIC50 [3]: 5.48
CC(C)(C(=O)Nc1ccccc1C(=O)O)c1ccc(Oc2ccc3ccccc3c2)cc1,-5.4,,-11.3,,Suppression [6]: -30.4%
O=C(Nc1ccccc1C(=O)O)c1ccc(Oc2ccc3ccccc3c2)cc1,-16.9,64.8,-7.4,,pIC50 [7]: 6.40; pIC50 [2]: 4.42; pIC50 [8]: 5.89; pIC50 [9]: 5.00
O=C(Nc1ccccc1-c1nn[nH]n1)c1ccc(Oc2ccc3ccccc3c2)cc1,-18.7,,-13.6,,Suppression [10]: -74.5%
O=C(Cc1ccc(Oc2ccc3ccccc3c2)cc1)Nc1ccccc1C(=O)O,,86.6,,31.2,pIC50 [2]: 5.37; pIC50 [8]: 6.22; pIC50 [11]: 6.15; Cell viability [12]: 11.4; pIC50 [9]: 5.00; pIC50 [14]: 5.72
O=C(Nc1ccccc1C(=O)O)c1ccc(COc2ccc3ccccc3c2)cc1,-16.1,,,,Suppression [6]: -6.1%; pIC50 [8]: < 5.52; pIC50 [9]: > 6.00
O=C(Nc1ccccc1C(=O)O)c1cccc(Oc2ccc3ccccc3c2)c1,-16,,-23.6,,Suppression [10]: -26.2%
O=C(O)c1cccc(NC(=O)c2ccc(Oc3ccc4ccccc4c3)cc2)c1,,,-14.5,2.5,Suppression [10]: -29.6%
O=C(CCc1ccc(Oc2ccc3ccccc3c2)cc1)Nc1ccccc1C(=O)O,-41.2,8.5,-2.9,,
Nc1ccccc1NC(=O)c1ccc(Oc2ccc3ccccc3c2)cc1,,31.6,,3.3,Cell viability [12]: -9.3
NC(=O)c1ccccc1NC(=O)c1ccc(Oc2ccc3ccccc3c2)cc1,,8.6,,10.8,Cell viability [12]: 7.3
O=C(O)c1ccccc1C(=O)Nc1ccc(Oc2ccc3ccccc3c2)cc1,-23.1,,,,Suppression [10]: -11.8%; Cell viability [12]: 1.5
O=C(Nc1ccccc1C(=O)O)c1ccc(Cc2ccc3ccccc3c2)cc1,-21.1,9.5,-1.1,,
O=C(O)c1ccc(Oc2ccc3ccccc3c2)cc1,-4.8,,,,Suppression [10]: -4.6%
O=C(Nc1ccccc1C(=O)O)c1ccc(Sc2ccc3ccccc3c2)cc1,-2.8,25.8,,,
O=C(Nc1ccccc1C(=O)O)c1ccc(C(=O)c2ccc3ccccc3c2)cc1,,10.3,,5.4,
O=C(CCCC1CC1/C=C/c1ccc2ccccc2c1)Nc1ccccc1C(=O)O (centres undefined),-0.5,63,-2.6%,,pIC50 [2]: < 5.00; pIC50 [15]: 5.73
CN(C(=O)c1ccc(Oc2ccc3ccccc3c2)cc1)c1ccccc1C(=O)O,,,-5.1,10.1,Suppression [10]: -27.7%
O=C(Nc1ccccc1C(=O)O)c1ccc(Oc2ccc3ccccc3c2)c([N+](=O)[O-])c1,,93,,36.9,Cell viability [12]: 19.1
CC(C(=O)Nc1ccccc1C(=O)O)c1ccc(Oc2ccc3ccccc3c2)cc1 (centres undefined),-15.9,8.7,-2.1,,
O=C(Nc1ccccc1C(=O)O)c1ccc(Oc2ccc3cc(O)ccc3c2)cc1,-8.7,76.6,,,pIC50 [2]: < 5.00; pIC50 [15]: 5.92; Cell viability [12]: 5.2
O=C(Nc1ccccc1C(=O)O)c1ccc(Oc2cccc3ccccc23)cc1,,96.9,-6.5,64.7,pIC50 [2]: 5.63; pIC50 [15]: 5.80
O=C(O)c1ccccc1NCc1ccc(Oc2ccc3ccccc3c2)cc1,-4.5,21.9,-1.7,,
O=C(Cc1ccc(Oc2ccc3cc(OCc4ccccc4)ccc3c2)cc1)Nc1ccccc1C(=O)O,,95.1,,91.7,pIC50 [2]: 7.38; pIC50 [8]: 8.08; pIC50 [16]: 7.92; pIC50 [11]: 5.92; Cell viability [12]: 58.2
O=C(O)c1ccc(NC(=O)c2ccc(Oc3ccc4ccccc4c3)cc2)cc1,,,-16.1,24.4,Suppression [10]: 6.4%
